pKi: −log10 of the molar value.
Columns and labels:
[1] = molecular target: T1, Adrenergic receptor alpha-2 (Rattus norvegicus, UniProt P22086+P19328+P22909); assay: Displacement of clonidine from Alpha-2 adrenergic receptor of rat cortical membranes; assay type: cell membranes, Membrane
T1 sequence (P22086 whole entry): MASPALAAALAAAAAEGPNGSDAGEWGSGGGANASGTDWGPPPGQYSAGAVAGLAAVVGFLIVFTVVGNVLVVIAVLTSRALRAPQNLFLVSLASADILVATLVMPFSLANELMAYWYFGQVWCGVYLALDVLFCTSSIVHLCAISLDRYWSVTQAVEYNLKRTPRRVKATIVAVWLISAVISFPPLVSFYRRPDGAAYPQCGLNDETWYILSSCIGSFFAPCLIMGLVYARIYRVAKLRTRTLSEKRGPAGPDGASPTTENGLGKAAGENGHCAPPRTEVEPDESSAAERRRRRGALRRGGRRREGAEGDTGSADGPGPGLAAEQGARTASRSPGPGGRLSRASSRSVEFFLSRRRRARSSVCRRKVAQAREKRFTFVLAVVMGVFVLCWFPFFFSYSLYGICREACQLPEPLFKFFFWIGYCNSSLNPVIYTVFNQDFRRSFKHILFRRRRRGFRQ
T1 sequence (P19328 whole entry): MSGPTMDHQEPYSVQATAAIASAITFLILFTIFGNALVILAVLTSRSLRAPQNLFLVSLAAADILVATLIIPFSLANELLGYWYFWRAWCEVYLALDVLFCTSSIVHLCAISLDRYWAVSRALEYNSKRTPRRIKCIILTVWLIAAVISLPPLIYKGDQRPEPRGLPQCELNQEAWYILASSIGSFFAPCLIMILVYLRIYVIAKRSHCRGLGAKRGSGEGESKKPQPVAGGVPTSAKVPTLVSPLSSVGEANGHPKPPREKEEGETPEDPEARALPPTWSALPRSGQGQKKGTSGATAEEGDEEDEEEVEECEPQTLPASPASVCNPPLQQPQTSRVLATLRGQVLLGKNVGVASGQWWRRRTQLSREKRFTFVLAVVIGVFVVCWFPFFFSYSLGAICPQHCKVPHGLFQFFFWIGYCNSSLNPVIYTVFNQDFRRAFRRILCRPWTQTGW
T1 sequence (P22909 whole entry): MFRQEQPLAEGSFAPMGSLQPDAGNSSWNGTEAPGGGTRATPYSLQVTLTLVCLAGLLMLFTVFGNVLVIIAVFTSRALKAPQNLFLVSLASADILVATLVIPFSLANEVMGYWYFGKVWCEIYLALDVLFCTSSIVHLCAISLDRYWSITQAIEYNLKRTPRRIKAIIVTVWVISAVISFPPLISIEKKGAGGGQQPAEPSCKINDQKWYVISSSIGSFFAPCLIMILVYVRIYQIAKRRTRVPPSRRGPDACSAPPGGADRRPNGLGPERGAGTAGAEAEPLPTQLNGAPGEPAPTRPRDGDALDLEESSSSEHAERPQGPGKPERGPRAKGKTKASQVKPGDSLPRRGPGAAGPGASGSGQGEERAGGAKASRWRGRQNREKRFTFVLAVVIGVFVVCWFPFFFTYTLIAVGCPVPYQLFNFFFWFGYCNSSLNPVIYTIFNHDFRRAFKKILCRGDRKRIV
Method in brief: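 α2 competition binding run in triplicate with 1 nM [³H]clonidine plus 10 mM MgCl₂ in Tris pH 7.4, 30 min at room temperature. Test compounds at 1-100 µM. Nonspecific binding defined with 10 µM clonidine. Membranes collected on GF/B filters and washed twice with cold Tris. Protein 300-400 µg per assay. Ki given as mean ± SEM of 3-6 experiments.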

[2] = molecular target: Serotonin 2 (5-HT2) receptor (Rattus norvegicus, UniProt P30994+P08909+P14842); assay: Compound is evaluated for binding affinity towards 5-hydroxytryptamine 2 receptor using [3H]ketanserin in rat brain; assay type: tissue-based
Method in brief: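 Contract radioligand competition binding. Sources: 5-HT1 and 5-HT1A in rat brain cortex; 5-HT2 and σ2 in rat brain; σ in guinea pig brain; D2, rhD2 and rhD3 in CHO cells with [³H]spiperone; H1 in guinea pig lung with [³H]pyrilamine. Inhibition constants reported; no constant given where inhibition at 10 µM was below 50%.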

[3] = molecular target: T2, Alpha-1B adrenergic receptor (Rattus norvegicus, UniProt P15823); assay: Displacement of [3H]prazosin from Alpha-1B adrenergic receptor of rat liver membrane
T2 sequence (P15823 whole entry): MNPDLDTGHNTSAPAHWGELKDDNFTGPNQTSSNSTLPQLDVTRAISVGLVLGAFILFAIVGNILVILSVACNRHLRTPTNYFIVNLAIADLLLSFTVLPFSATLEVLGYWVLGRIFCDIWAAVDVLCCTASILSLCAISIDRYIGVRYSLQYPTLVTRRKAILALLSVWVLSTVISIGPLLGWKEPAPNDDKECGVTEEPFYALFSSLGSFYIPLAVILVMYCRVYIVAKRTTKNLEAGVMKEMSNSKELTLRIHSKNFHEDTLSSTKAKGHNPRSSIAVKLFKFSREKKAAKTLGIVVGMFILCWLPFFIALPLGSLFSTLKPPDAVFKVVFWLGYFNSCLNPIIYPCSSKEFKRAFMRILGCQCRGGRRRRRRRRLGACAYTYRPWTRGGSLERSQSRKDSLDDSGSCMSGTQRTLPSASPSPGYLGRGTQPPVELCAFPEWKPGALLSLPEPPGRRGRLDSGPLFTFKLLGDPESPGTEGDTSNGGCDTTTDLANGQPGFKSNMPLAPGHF
Method in brief: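 Triplicate competition binding against 0.2-0.25 nM [³H]prazosin in Tris buffer pH 7.4, 30 min at room temperature. Competitor range 0.1-200 nM. Nonspecific binding defined with 10 µM phentolamine. Reaction stopped by GF/B filtration with two cold Tris washes. Membrane protein 300-400 µg per assay. Ki calculated from the data; mean ± SEM of 3-6 experiments.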

[4] = molecular target: Sodium channel alpha subunits; brain (Types I, II, III) (Rattus norvegicus, UniProt P04775+P04774+P08104); assay: Displacement of [3H]batrachotoxin from rat brain sodium channel; assay type: tissue-based
Method in brief: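 Radioligand competition binding was done by an outside contract lab (Pan Lab). Inhibition constants (Ki) were derived from displacement of the stated tritiated ligand. Each compound was tested at 10 µM. Where inhibition at that concentration stayed below 50%, no Ki was reported.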

[5] = molecular target: Serotonin 1 (5-HT1) receptor (Rattus norvegicus) (UniProt P28564+P30940+P19327+P28565); assay: Compound is evaluated for binding affinity towards 5-hydroxytryptamine 1 receptor using [3H]5-HT in rat brain cortex at 10 uM; assay type: tissue-based
Method in brief: (§1)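 Single-concentration screen at 10 µM in contract radioligand binding assays. Records whether inhibition of specific radioligand binding stayed below 50%.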

D(3) dopamine receptor = D(3) dopamine receptor (Homo sapiens, UniProt P35462); assay: Compound is evaluated for binding affinity towards recombinant human Dopamine receptor D3 using [3H]spiperone in CHO cells at 10 uM; assay type: cell-based; method in brief: as §1
D(3) dopamine receptor, sequence (P35462 whole entry): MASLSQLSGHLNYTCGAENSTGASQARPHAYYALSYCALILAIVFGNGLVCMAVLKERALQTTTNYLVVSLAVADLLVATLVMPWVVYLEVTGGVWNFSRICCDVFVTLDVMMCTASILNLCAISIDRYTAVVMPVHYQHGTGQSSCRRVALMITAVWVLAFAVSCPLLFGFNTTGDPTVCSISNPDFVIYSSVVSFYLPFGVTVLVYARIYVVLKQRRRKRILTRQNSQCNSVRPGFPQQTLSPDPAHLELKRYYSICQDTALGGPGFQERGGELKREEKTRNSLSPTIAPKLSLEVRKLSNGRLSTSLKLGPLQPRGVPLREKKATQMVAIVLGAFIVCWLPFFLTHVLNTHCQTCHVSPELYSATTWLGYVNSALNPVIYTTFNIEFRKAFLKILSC

[6] = molecular target: Histamine H1 receptor (Cavia porcellus) (UniProt P31389); assay: Compound is evaluated for binding affinity towards Histamine H1 receptor using [3H]pyrilamine in guinea pig lung at 10 uM; assay type: tissue-based; method in brief: as §1
Histamine H1 receptor (Cavia porcellus), sequence (P31389 whole entry): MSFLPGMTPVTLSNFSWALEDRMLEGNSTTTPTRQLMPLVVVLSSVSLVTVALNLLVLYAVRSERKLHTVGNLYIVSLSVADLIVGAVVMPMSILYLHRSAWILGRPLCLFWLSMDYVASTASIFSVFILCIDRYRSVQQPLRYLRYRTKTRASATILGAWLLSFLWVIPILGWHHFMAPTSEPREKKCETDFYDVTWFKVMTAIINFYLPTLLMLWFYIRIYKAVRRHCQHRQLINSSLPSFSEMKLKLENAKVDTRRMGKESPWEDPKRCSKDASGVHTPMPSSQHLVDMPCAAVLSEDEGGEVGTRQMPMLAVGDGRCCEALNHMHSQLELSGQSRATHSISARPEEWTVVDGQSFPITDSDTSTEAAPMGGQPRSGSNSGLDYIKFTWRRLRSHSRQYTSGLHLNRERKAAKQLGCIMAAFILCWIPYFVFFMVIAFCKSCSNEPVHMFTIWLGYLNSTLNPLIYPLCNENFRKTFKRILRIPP

COc1ccccc1N1CCN(CC2CN3C(=O)Nc4ccccc4C3=N2)CC1 (stereo not given)
Ki [1]: 0.23 µM
Ki [2]: 0.369 µM
pKi [3]: 8.26

COc1ccccc1N1CCN(C[C@H]2CN=C3c4ccccc4N=C(SC)N32)CC1
Ki [1]: 3.5 µM
pKi [3]: 8.85

COc1ccccc1N1CCN(Cc2cnc3c4ccccc4nc(O)n23)CC1
Ki [4]: 5.38 µM
inhibition [5]: < 50%
inhibition (D(3) dopamine receptor): < 50%
Ki [2]: 0.514 µM
inhibition [6]: < 50%

Oc1nc2ccccc2c2ncc(CN3CCN(c4ccccc4Cl)CC3)n12
Ki [4]: 2.46 µM
inhibition [5]: < 50%
inhibition (D(3) dopamine receptor): < 50%
Ki [2]: 0.114 µM
inhibition [6]: < 50%

COc1ccccc1N1CCN(CC2CN=C3c4ccccc4N=C(SC)N32)CC1 (stereo not given)
Ki [4]: 0.404 µM
Ki [1]: 0.97 µM
Ki [2]: 0.168 µM
pKi [3]: 8.41

COc1ccccc1N1CCN(C[C@@H]2CN=C3c4ccccc4NC(=O)N32)CC1
Ki [1]: > 10 µM
pKi [3]: 6.91

COc1ccccc1N1CCN(C[C@@H]2CN=C3c4ccccc4N=C(SC)N32)CC1
Ki [1]: 9 µM
pKi [3]: 6.18

COc1ccccc1N1CCN(Cc2cn3c(O)nc4ccccc4c3n2)CC1
Ki [4]: 4.81 µM
inhibition [5]: < 50%
inhibition (D(3) dopamine receptor): < 50%
Ki [2]: 3.58 µM
inhibition [6]: < 50%

COc1ccccc1N1CCN(C[C@H]2CN=C3c4ccccc4NC(=O)N32)CC1
Ki [1]: 0.183 µM
pKi [3]: 9.38
